According to ChEMBL document CHEMBL1131588, “A novel class of orally active non-peptide bradykinin B2 receptor antagonists. 2. Overcoming the species difference between guinea pig and man” (J Med Chem, 1998):

Tests used:
Cavia porcellus [1] = assay: Compound tested in vivo for inhibition of Bradykinin induced Bronchoconstriction in anaesthetized guinea pig.(P<0.01); % Inhibition at 1 mg/Kg p,o.; type: functional
Procedure, shortened: (§1)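 Male Hartley guinea pigs (470-750 g), fasted overnight, anesthetized with pentobarbital 30 mg/kg ip, cannulated (trachea, jugular vein, esophagus), ventilated 10 mL/kg at 60 breaths/min; alcuronium 0.5 mg/kg iv, propranolol 10 mg/kg sc. BK 5 µg/kg iv; peak rise in insufflation pressure (modified Konzett-Rössler).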

B2 bradykinin receptor [2] = molecular target: T1, B2 bradykinin receptor (Homo sapiens, UniProt P30411); assay: Concentration required to inhibit specific binding of [3H]BK at 1.2 nM to A-431 cells (human epidermoid carcinoma) which express Bradykinin receptor B2 by 50%.; type: cell-based
T1 sequence (P30411 whole entry): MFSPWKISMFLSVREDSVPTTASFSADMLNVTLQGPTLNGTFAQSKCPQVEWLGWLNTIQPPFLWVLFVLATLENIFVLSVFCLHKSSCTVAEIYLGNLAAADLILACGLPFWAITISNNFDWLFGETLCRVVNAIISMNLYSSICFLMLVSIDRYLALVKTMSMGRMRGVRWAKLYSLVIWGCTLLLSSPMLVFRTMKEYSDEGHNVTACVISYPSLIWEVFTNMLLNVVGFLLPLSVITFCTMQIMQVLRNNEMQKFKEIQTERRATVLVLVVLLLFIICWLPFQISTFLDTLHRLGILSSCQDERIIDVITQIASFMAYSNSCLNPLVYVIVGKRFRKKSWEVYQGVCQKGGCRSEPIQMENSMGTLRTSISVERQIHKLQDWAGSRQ

Cavia porcellus [3] = assay: Compound tested in vivo for inhibition of Bradykinin induced Bronchoconstriction in anaesthetized guinea pig.(P<0.05); % Inhibition at 3.2 mg/Kg p,o.; type: functional; details: in the assay text read “0.32 mg/Kg” for “3.2 mg/Kg”; procedure, shortened: as §1
B2 bradykinin receptor [4] = molecular target: T2, B2 bradykinin receptor (Cavia porcellus, UniProt O70526); assay: Concentration required to inhibit specific binding of [3H]BK at 0.06 nM to Bradykinin receptor B2 in guinea pig ileum membrane preparations by 50%.; type: cell membranes
T2 sequence (O70526 whole entry): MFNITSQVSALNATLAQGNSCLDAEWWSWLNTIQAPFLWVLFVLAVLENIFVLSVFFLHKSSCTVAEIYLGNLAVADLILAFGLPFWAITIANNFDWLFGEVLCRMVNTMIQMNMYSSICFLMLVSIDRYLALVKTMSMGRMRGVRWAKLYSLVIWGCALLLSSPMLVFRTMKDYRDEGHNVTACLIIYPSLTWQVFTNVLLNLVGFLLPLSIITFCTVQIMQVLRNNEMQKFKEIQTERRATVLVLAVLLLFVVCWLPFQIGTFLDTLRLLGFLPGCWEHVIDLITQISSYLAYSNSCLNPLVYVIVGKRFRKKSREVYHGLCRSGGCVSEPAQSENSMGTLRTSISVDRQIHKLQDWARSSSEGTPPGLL
Procedure, shortened: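 Guinea pig ileal membranes (100000g pellet, pH 6.8 TES buffer with phenanthroline, bacitracin, DTT, captopril, 0.1% BSA), 0.2 mg protein/mL, incubated with 0.06 nM [3H]BK and compounds 60 min at room temperature; final DMSO below 3%. Filtration on glass fiber filters, scintillation counting; nonspecific binding with 1 µM BK. Three experiments in duplicate.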

Cavia porcellus [5] = assay: Compound tested in vivo for inhibition of Bradykinin induced Bronchoconstriction in anaesthetized guinea pig.(P<0.001); % Inhibition at 3.2 mg/Kg p,o.; type: functional; procedure, shortened: as §1
Cavia porcellus [6] = assay: Compound tested in vivo for inhibition of Bradykinin induced Bronchoconstriction in anaesthetized guinea pig.(P<0.01); % Inhibition at 1 mg/kg. p.o.; type: functional; details: route oral; procedure, shortened: as §1
Cavia porcellus [7] = assay: Compound tested in vivo for inhibition of Bradykinin induced Bronchoconstriction in anaesthetized guinea pig; % Inhibition at 1 mg/Kg p,o.; type: functional; procedure, shortened: as §1
Cavia porcellus [8] = assay: Compound tested in vivo for inhibition of Bradykinin induced Bronchoconstriction in anaesthetized guinea pig.(P<0.01); % Inhibition at 3.2 mg/Kg p,o.; type: functional; procedure, shortened: as §1
Cavia porcellus [9] = assay: Compound tested in vivo for inhibition of Bradykinin induced Bronchoconstriction in anaesthetized guinea pig.(P<0.01); % Inhibition at 3.2 mg/kg p.o.; type: functional; details: route oral; procedure, shortened: as §1
Cavia porcellus [10] = assay: Compound tested in vivo for inhibition of Bradykinin induced Bronchoconstriction in anaesthetized guinea pig; % Inhibition at 3.2 mg/Kg p,o.; type: functional; procedure, shortened: as §1
Cavia porcellus [11] = assay: Compound tested in vivo for inhibition of Bradykinin induced Bronchoconstriction in anaesthetized guinea pig.(P<0.05); % Inhibition at 1 mg/Kg p,o.; type: functional; procedure, shortened: as §1
Cavia porcellus [12] = assay: Compound tested in vivo for inhibition of Bradykinin induced Bronchoconstriction in anaesthetized guinea pig.(P<0.001); % Inhibition at 1 mg/Kg p,o.; type: functional; procedure, shortened: as §1
Cavia porcellus [13] = assay: Compound tested in vivo for inhibition of Bradykinin induced Bronchoconstriction in anaesthetized guinea pig.(P<0.001);% Inhibition at 3.2 mg/Kg p,o.; type: functional; procedure, shortened: as §1

Row | IC50 (B2 bradykinin receptor [2]) [nM] | IC50 (B2 bradykinin receptor [4]) [nM] | Structure (SMILES) | Inhibition (Cavia porcellus [1]) [%] | also measured
1 | 1.4 | 0.66 | Cc1nc2c(OCc3c(Cl)ccc(N(C)C(=O)CNC(=O)/C=C/c4ccc(C(=O)N(C)C)cc4)c3Cl)cccn2c1Br.Cl | 86.7 | Inhibition (Cavia porcellus [3]): 74.8%
2 | 3000 |  | CCNC(=O)NCC(=O)N(C)c1ccc(Cl)c(COc2cccn3c(Br)c(C)nc23)c1Cl |  | Inhibition (Cavia porcellus [5]): 78.1%; inhibition in vivo at 1 mg/kg (Cavia porcellus [6]): 57.2%
3 | 4.8 | 3.9 | Cc1nc2c(OCc3c(Cl)ccc(N(C)C(=O)CNC(=O)/C=C/c4ccc(NS(C)(=O)=O)cc4)c3Cl)cccn2c1Br |  | 
4 | 20 | 0.79 | COCCNC(=O)c1cccc(NC(=O)NCC(=O)N(C)c2ccc(Cl)c(COc3cccn4c(Br)c(C)nc34)c2Cl)c1.Cl | 16.1 | 
5 | 240 | 5.6 | CCCCCC(=O)NCC(=O)N(C)c1ccc(Cl)c(COc2cccn3c(Br)c(C)nc23)c1Cl |  | 
6 |  | 0.09 | NC(N)=NCCC[C@@H](N)C(=O)N[C@@H](CCCN=C(N)N)C(=O)N1CCC[C@H]1C(=O)N1C[C@H](O)C[C@H]1C(=O)NCC(=O)N[C@@H](Cc1cccs1)C(=O)N[C@@H](CO)C(=O)N1Cc2ccccc2C[C@@H]1C(=O)N1[C@H](C(=O)N[C@@H](CCCN=C(N)N)C(=O)O)C[C@@H]2CCCC[C@@H]21 [ICATIBANT] |  | 
7 | > 1000 | 15 | Cc1nc2c(OCc3c(Cl)ccc(N(C)C(=O)CNC(=O)Nc4cccc(N)c4)c3Cl)cccn2c1Br |  | 
8 | 9.1 | 0.36 | CNC(=O)c1ccc(/C=C/C(=O)NCC(=O)N(C)c2ccc(Cl)c(COc3cccn4c(Br)c(C)nc34)c2Cl)cn1.Cl.Cl | 89.4 | 
9 | 1900 | 3.8 | Cc1nc2c(OCc3c(Cl)ccc(N(C)C(=O)CNC(=O)Nc4cccc(Cl)c4)c3Cl)cccn2c1Br.Cl | 14.5 | 
10 | 150 | 1.4 | Cc1nc2c(OCc3c(Cl)ccc(N(C)C(=O)CNC(=O)Nc4ccccc4)c3Cl)cccn2c1Br |  | 
11 | 1.6 | 0.55 | CC(=O)Nc1ccc(/C=C/C(=O)NCC(=O)N(C)c2ccc(Cl)c(COc3cccn4c(Br)c(C)nc34)c2Cl)cc1.Cl |  | Inhibition (Cavia porcellus [7]): 20.7%
12 | 61 | 0.79 | CC(=O)c1cccc(NC(=O)NCC(=O)N(C)c2ccc(Cl)c(COc3cccn4c(Br)c(C)nc34)c2Cl)c1.Cl | 24.9 | 
13 | 75 | 2.7 | COCC(=O)Nc1cccc(NC(=O)NCC(=O)N(C)c2ccc(Cl)c(COc3cccn4c(Br)c(C)nc34)c2Cl)c1 |  | 
14 | 180 | 4.2 | Cc1nc2c(OCc3c(Cl)ccc(N(C)C(=O)CNC(=O)Nc4cccc([N+](=O)[O-])c4)c3Cl)cccn2c1Br |  | inhibition in vivo at 1 mg/kg (Cavia porcellus [6]): 13.6%
15 | 120 | 0.78 | Cc1nc2c(OCc3c(Cl)ccc(N(C)C(=O)CNC(=O)/C=C\c4ccccc4)c3Cl)cccn2c1Br |  | inhibition in vivo at 1 mg/kg (Cavia porcellus [6]): 0%
16 | 260 | 12 | Cc1ccc(NC(=O)NCC(=O)N(C)c2ccc(Cl)c(COc3cccn4c(Br)c(C)nc34)c2Cl)cc1.Cl |  | Inhibition (Cavia porcellus [8]): 35%
17 | 150 | 2.2 | CCOC(=O)c1cccc(NC(=O)NCC(=O)N(C)c2ccc(Cl)c(COc3cccn4c(Br)c(C)nc34)c2Cl)c1 |  | 
18 | 4100 |  | CC(=O)NCC(=O)N(C)c1ccc(Cl)c(COc2cccn3c(Br)c(C)nc23)c1Cl.Cl |  | Inhibition (Cavia porcellus [5]): 94.2%; inhibition in vivo at 1 mg/kg (Cavia porcellus [6]): 62.3%
19 | 200 | 2.3 | COc1cccc(NC(=O)NCC(=O)N(C)c2ccc(Cl)c(COc3cccn4c(Br)c(C)nc34)c2Cl)c1.Cl | 0 | 

Row | IC50 (B2 bradykinin receptor [2]) [nM] | IC50 (B2 bradykinin receptor [4]) [nM] | Structure (SMILES) | Inhibition (Cavia porcellus [1]) [%] | also measured
20 | 610 |  | CCCC(=O)NCC(=O)N(C)c1ccc(Cl)c(COc2cccn3c(Br)c(C)nc23)c1Cl |  | inhibition in vivo at 1 mg/kg (Cavia porcellus [6]): 52.7%
21 | 350 | 1.4 | Cc1nc2c(OCc3c(Cl)ccc(N(C)C(=O)CNC(=O)CCc4ccccc4)c3Cl)cccn2c1Br |  | 
22 | 140 | 2.7 | Cc1cccc(NC(=O)NCC(=O)N(C)c2ccc(Cl)c(COc3cccn4c(Br)c(C)nc34)c2Cl)c1 |  | inhibition in vivo at 3.2 mg/kg (Cavia porcellus [9]): 27.4%
23 | 570 | 11 | Cc1nc2c(OCc3c(Cl)ccc(N(C)C(=O)CNC(=O)NCc4ccccc4)c3Cl)cccn2c1Br.Cl |  | Inhibition (Cavia porcellus [10]): 24.1%
24 | 4.1 | 0.59 | Cc1nc2c(OCc3c(Cl)ccc(N(C)C(=O)CNC(=O)/C=C/c4ccc(N5CCCC5=O)cc4)c3Cl)cccn2c1Br.Cl | 82 | 
25 | 150 | 83 | Cc1ccccc1NC(=O)NCC(=O)N(C)c1ccc(Cl)c(COc2cccn3c(Br)c(C)nc23)c1Cl |  | 
26 | 2.4 | 0.38 | CC(=O)Nc1ccc(/C=C/C(=O)NCC(=O)N(C)c2ccc(Cl)c(COc3cccn4c(Br)c(C)nc34)c2Cl)cn1.Cl.Cl |  | Inhibition (Cavia porcellus [11]): 76.4%
27 | 510 | 4.2 | Cc1nc2c(OCc3c(Cl)ccc(N(C)C(=O)CNC(=O)COc4ccccc4)c3Cl)cccn2c1Br |  | 
28 | 190 | 1.4 | Cc1nc2c(OCc3c(Cl)ccc(N(C)C(=O)CNC(=O)Nc4cccc(C#N)c4)c3Cl)cccn2c1Br.Cl | 4.7 | 
29 | 20 | 0.76 | Cc1nc2c(OCc3c(Cl)ccc(N(C)C(=O)CNC(=O)Nc4cccc(C(=O)N(C)C)c4)c3Cl)cccn2c1Br.Cl | 23.2 | 
30 | 1.5 | 0.5 | CNC(=O)c1ccc(/C=C/C(=O)NCC(=O)N(C)c2ccc(Cl)c(COc3cccn4c(Br)c(C)nc34)c2Cl)cc1.Cl |  | Inhibition (Cavia porcellus [12]): 53.2%
31 | 2.6 | 0.89 | CNC(=O)Nc1ccc(/C=C/C(=O)NCC(=O)N(C)c2ccc(Cl)c(COc3cccn4c(Br)c(C)nc34)c2Cl)cc1.Cl | 18.8 | 
32 | 3.7 | 0.44 | Cc1nc2c(OCc3c(Cl)ccc(N(C)C(=O)CNC(=O)/C=C/c4ccc(C(=O)N(C)C)nc4)c3Cl)cccn2c1Br.Cl.Cl | 92.4 | 
33 | 5200 | 63 | Cc1nc2c(OCc3c(Cl)ccc(N(C)C(=O)CNC(=O)Nc4cccc(C(=O)O)c4)c3Cl)cccn2c1Br |  | 
34 | 670 | 5.3 | Cc1nc2c(OCc3c(Cl)ccc(N(C)C(=O)CNC(=O)Cc4ccccc4)c3Cl)cccn2c1Br.Cl |  | Inhibition (Cavia porcellus [10]): 19.8%
35 | 510 | 340 | Cc1nc2c(OCc3c(Cl)ccc(N(C)C(=O)CNC(=O)NC(=O)c4ccccc4)c3Cl)cccn2c1Br |  | 
36 | 16 | 1.1 | CC(=O)N(C)c1ccc(/C=C/C(=O)NCC(=O)N(C)c2ccc(Cl)c(COc3cccn4c(Br)c(C)nc34)c2Cl)cc1.Cl | 84.3 | 
37 | 830 |  | Cc1nc2c(OCc3c(Cl)ccc(N(C)C(=O)CNC(=O)CN(C)C)c3Cl)cccn2c1Br |  | inhibition in vivo at 1 mg/kg (Cavia porcellus [6]): 72.4%; Inhibition (Cavia porcellus [13]): 92.8%
38 | 480 | 8.9 | Cc1nc2c(OCc3c(Cl)ccc(N(C)C(=O)CNC(=O)CCCc4ccccc4)c3Cl)cccn2c1Br |  | 
